Our source for the cytotoxicity values is ChEMBL document CHEMBL4513216, “Probing the Open Global Health Chemical Diversity Library for Multistage-Active Starting Points for Next-Generation Antimalarials” (ACS Infect Dis, 2020).

A short description of this series: Toxicity liver stage against HepG2, at 10uM. It is filed as cell-based. Details: test concentration 10 uM, cell line HepG2-A16-CD81EGFP. Conditions: human, HepG2-A16-CD81EGFP cells; read-out: INHIBITION
The gist of the method:
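Uninfected HepG2-A16-CD81EGFP cells, 3 × 10^3 per well, 1536-well, plated on prespotted compound at 10 μM final, parasite-free screening media added to match infected plates; puromycin 10 μM positive, DMSO 0.5% negative; run in parallel with 48 h PbLuc assay at 37 °C, 5% CO2; viability by CellTiter-Glo luminescence, normalized to controls.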

For the compound `O=C(c1cn(-c2cc(N3CCSCC3)ncn2)cn1)N1CCOCC1`, the cytotoxicity at 10 µM was determined as 14.9%.

On to `COc1c(CNC(C)C(=O)NC2CCCC2)c(C)nn1C` (configuration not stated), for which the cytotoxicity at 10 µM is -8.45%.

In the case of `Cc1cnc(CNCc2cn(CCN3CCSCC3)nc2C)cn1`, the cytotoxicity at 10 µM is -0.629%.

Take `c1cc(CN2CCCCC2)cc(NCc2cc[nH]n2)c1`: the cytotoxicity at 10 µM was -6.05%.

For `COCc1nc(CN2CCN(c3ccc(OC)cc3)C(=O)C2C)no1` (configuration not stated), the cytotoxicity at 10 µM was determined as 3.35%.

Consider `O=C(CCN1CCCC1c1ccccn1)N1CCc2ccccc2C1` (configuration not stated), for which the cytotoxicity at 10 µM stood at 2.87%.

Turning to `CN(C)C(=O)NC1COC2(CCN(Cc3nccn3C)CC2)C1` (configuration not stated), the cytotoxicity at 10 µM came to 9.48%.

Regarding `CC(c1nc(C2CC2)no1)N(C)Cc1cccc(F)c1` (configuration not stated), the cytotoxicity at 10 µM is -5.43%.

Consider `CCCN1CC(C(=O)Nc2ccccn2)CC1=O` (configuration not stated), for which the cytotoxicity at 10 µM is -16.4%.

For the compound `Cc1cccc(-c2noc(Cn3nc(C(N)=O)ccc3=O)n2)c1`, the cytotoxicity at 10 µM was -1.15%.

Consider `Cc1csc(CCNC(=O)c2ccc(N(C)C)c(F)c2)n1`, for which the cytotoxicity at 10 µM came to 7.15%.

As for `CN(C)CCNc1cc(-c2ncccc2O)c2cc[nH]c2n1`, the cytotoxicity at 10 µM was 7.28%.

Regarding `CN1CCN(C(=O)Cn2nc(C(F)(F)F)c(Br)c2C2CC2)CC1`, the cytotoxicity at 10 µM is -8.5%.

In the case of `Cc1cccc(C(=O)N2CCN(S(C)(=O)=O)[C@@H](C)C2)c1Cl`, the cytotoxicity at 10 µM was 5.58%.

Regarding `N#Cc1ccc(CN2CCc3sccc3C2)c(F)c1`, the cytotoxicity at 10 µM was -5.13%.

`Cc1nc(COC[C@H]2CC[C@H]3[C@H](CCN3c3ncccn3)O2)cs1`: the cytotoxicity at 10 µM is -71.2%.

As to `Cc1ccc(CN2CCC3(CCC3NS(=O)(=O)c3ccccc3)CC2)o1` (configuration not stated), the cytotoxicity at 10 µM is -2.97%.

For `Cc1cnc(NC(=O)C(C)Oc2ccc3c(c2)OCO3)s1` (configuration not stated), the cytotoxicity at 10 µM is -5.22%.

With `Cc1nccn1-c1cncc(C2CCCN2Cc2ccccc2)n1` (configuration not stated), the cytotoxicity at 10 µM is -8.52%.

For `O=C1COc2ccc(S(=O)(=O)NCc3ccccc3)c3c2N1CCC3`, the cytotoxicity at 10 µM is -7.48%.

With `CCC1CCCCN1C(=O)CCn1cnc2sccc2c1=O` (configuration not stated), the cytotoxicity at 10 µM is -9.79%.

Take `Cn1ccnc1CN1CCC2(CC(=O)N(c3cccc(F)c3)C2)C1` (configuration not stated): the cytotoxicity at 10 µM came to 6.97%.

In the case of `COCC1Cn2nnc(-c3cnn(C)c3)c2CN1Cc1ccc(C)s1` (configuration not stated), the cytotoxicity at 10 µM was -10.5%.

On to `CCOc1ccc(C2CC(=O)NCc3nc(N)sc32)cc1CO` (configuration not stated), for which the cytotoxicity at 10 µM is -6.33%.

For `Cc1ccccc1C(N)c1ccncc1` (configuration not stated), the cytotoxicity at 10 µM is -0.871%.

Consider `Cc1cccc(CN2CCC(c3nnsc3S(C)(=O)=O)CC2)c1`, for which the cytotoxicity at 10 µM worked out at 1.86%.

For the compound `CCN(C(=O)CN1CCN(CC(C)O)CC1)C1=CCCCC1` (configuration not stated), the cytotoxicity at 10 µM is 8.67%.

Take `O=C(O)c1cn(CC2CCCN(c3ccc4ccccc4n3)C2)nn1` (configuration not stated): the cytotoxicity at 10 µM is -7.14%.

As to `COc1ccc(C2CCCN2C(=O)NCCCn2ccnc2)cc1` (configuration not stated), the cytotoxicity at 10 µM was -13.4%.

Regarding `Cc1noc(C)c1C(=O)NCCc1cccs1`, the cytotoxicity at 10 µM stood at 12%.

Turning to `COC(=O)c1ccc(C(=O)NS(=O)(=O)c2cncc(Br)c2)cc1`, the cytotoxicity at 10 µM was 9.95%.

As for `COCc1ncc(-c2nccn2CCn2cnnc2)cn1`, the cytotoxicity at 10 µM was determined as 4.6%.

As for `Cc1cc(CN2C[C@@H](C)[C@@]3(CCN(C)C3=O)C2)oc1C`, the cytotoxicity at 10 µM was 8.34%.

On to `Cc1n[nH]c(C)c1CNC(=O)c1cn(CCC2CCCCN2)nn1` (configuration not stated), for which the cytotoxicity at 10 µM was 1.61%.

Regarding `COc1ncccc1CN1C[C@@H]2COC[C@]2(COCC2CC2)C1`, the cytotoxicity at 10 µM came to 5.37%.

Regarding `COC(=O)CCCn1ccnc1-c1ccc(OC)c(F)c1F`, the cytotoxicity at 10 µM is -2.8%.

`CCc1nc(CCNC(=O)Nc2ccc(C(=O)NC)cc2C)cs1`: the cytotoxicity at 10 µM turned out to be 27.7%.

As to `Cc1nc(CCNC(=O)NCc2cccc(N(C)C)n2)cs1`, the cytotoxicity at 10 µM is 12%.

Turning to `O=C(CCc1cncc(F)c1)NS(=O)(=O)c1ccc(F)cc1F`, the cytotoxicity at 10 µM is -7.49%.

Take `Cc1ccc(F)cc1NC(=O)c1[nH]ncc1Br`: the cytotoxicity at 10 µM amounted to 15.7%.

For the compound `COCC(=O)N1CCC(Cc2nccnc2-c2c(C)n[nH]c2C)C1` (configuration not stated), the cytotoxicity at 10 µM is -11.7%.

With `CCS(=O)(=O)NCC(Cc1cccc(F)c1)N1CCNC1=O` (configuration not stated), the cytotoxicity at 10 µM was -1.89%.

Take `c1ccc(CCc2n[nH]c(C3CCOC3)n2)cc1` (configuration not stated): the cytotoxicity at 10 µM worked out at 2.78%.

`O=C1O[C@@H]2CN(c3cnccn3)C[C@@H]2N1CCCc1ccc(F)cc1`: the cytotoxicity at 10 µM is -3.94%.

With `COc1ccccc1Oc1ncccc1CNC(=O)[C@@H](N)[C@@H](C)O`, the cytotoxicity at 10 µM is -6.29%.

As to `CCCc1n[nH]cc1C(=O)N1CCCC(c2nccn2CC2CC2)C1` (configuration not stated), the cytotoxicity at 10 µM worked out at 1.1%.

As to `Cn1cc(CN2CCc3onc(COCC4CC4)c3C2)cn1`, the cytotoxicity at 10 µM is 6.35%.

`CN(C)C(=O)N1C[C@H]2CC[C@@H](C1)N(C/C=C/c1ccc(F)cc1)C2`: the cytotoxicity at 10 µM is -0.545%.

As to `Cc1nc2c(c(=O)n1C)CCN(C(=O)Cn1cccc1)CC2`, the cytotoxicity at 10 µM is -2.18%.

Take `CC(C)n1cnc2c1C(C(=O)NCCO)N(Cc1ccccc1)CC2` (configuration not stated): the cytotoxicity at 10 µM amounted to 2.43%.

For `Cc1ccccc1C(C(=O)NCCSC(C)C)N(C)C` (configuration not stated), the cytotoxicity at 10 µM was determined as 9.38%.

On to `Cc1occc1C(=O)N1C[C@@H]2OCCN(c3ncccn3)[C@@H]2C1`, for which the cytotoxicity at 10 µM worked out at 7.34%.

For the compound `O=C(Cc1cccs1)N1CCc2nnc(COc3cncnc3)n2CC1`, the cytotoxicity at 10 µM worked out at 8.61%.

`O=C1N(CC2CC2)C2(CCSCC2)NC12CCCC2`: the cytotoxicity at 10 µM was -150%.

`Cc1ncsc1C(=O)NC1CCN(CC(=O)NCc2ccccc2)CC1`: the cytotoxicity at 10 µM was -4.62%.

Regarding `CN(CC(O)CO)c1nc(-c2cccnc2)nc2c1CCNC2` (configuration not stated), the cytotoxicity at 10 µM is -0.0186%.

In the case of `Cc1n[nH]c(C)c1Sc1ccccc1NC(=O)N1CCOCC(O)C1` (configuration not stated), the cytotoxicity at 10 µM was -2.42%.

`O=C1c2ncccc2C(CCO)N1Cc1ccccc1` (configuration not stated): the cytotoxicity at 10 µM was -4.26%.

`CCCc1cnc(C)nc1N1CCC(Cc2cccc(C(N)=O)c2)C1` (configuration not stated): the cytotoxicity at 10 µM is 3.52%.

As to `CC(=O)N(Cc1noc(C)n1)C1CCN(Cc2c(C)noc2C)C1` (configuration not stated), the cytotoxicity at 10 µM is -9.55%.

In the case of `COCCCN(CCOC)C(=O)Nc1ccc(C)cc1C`, the cytotoxicity at 10 µM was 4.16%.

Turning to `CCc1nc2ccccc2c(=O)n1CC1(O)CCN(S(C)(=O)=O)CC1`, the cytotoxicity at 10 µM was -3.5%.

On to `COc1ccc(-c2cnc(NC(C)=O)[nH]2)cc1`, for which the cytotoxicity at 10 µM is -0.825%.

Consider `N#Cc1cc(F)ccc1CN1CCCCC1Cn1cccn1` (configuration not stated), for which the cytotoxicity at 10 µM is -2.93%.

With `COc1nc2ccn(CCNc3cc(C)ccn3)c(=O)c2cc1C#N`, the cytotoxicity at 10 µM was 11.7%.

With `CCS(=O)(=O)N1Cc2nccn2CC(CN2CCCC2)C1` (configuration not stated), the cytotoxicity at 10 µM is -124%.

As for `Cc1cc(C(F)(F)F)nn1CCCNC(=O)C1CCCC1`, the cytotoxicity at 10 µM was -4.93%.

As to `CCN(CC1COc2ccccc2O1)C(=O)C1=NN(C)C(=O)CC1` (configuration not stated), the cytotoxicity at 10 µM was -39.6%.

As to `O=C(c1ccc2occc2c1)N1CCC(C(=O)O)(n2cccn2)CC1`, the cytotoxicity at 10 µM was -0.657%.

On to `O=C(Nc1ccc(-c2nnc[nH]2)cc1)C1CCN1Cc1ccccc1` (configuration not stated), for which the cytotoxicity at 10 µM is 9.73%.

As for `O=C(c1ccc2[nH]ccc2c1)N1CC[C@@H]2CN(CC3CC3)CCO[C@@H]2C1`, the cytotoxicity at 10 µM was -108%.

Turning to `COCC1CCCN(C(=O)c2ccc(N(C)Cc3cnn(C)c3)nc2)C1` (configuration not stated), the cytotoxicity at 10 µM was -3.97%.

`O=C(NC1CCCCNC1=O)c1cc2ccccc2[nH]c1=O` (configuration not stated): the cytotoxicity at 10 µM was -6.08%.

As to `O=C(C[S+]([O-])Cc1csc(C2CCCC2)n1)NC1CCCC1` (configuration not stated), the cytotoxicity at 10 µM was -38.2%.

Regarding `CCc1cnc(NC(=O)NC2CCN(C)CC2)s1`, the cytotoxicity at 10 µM is -5.66%.

As to `Fc1ccccc1Cc1noc(CN2CCCC(CN3CCCC3)C2)n1` (configuration not stated), the cytotoxicity at 10 µM was -12.3%.

Consider `Cc1ccc(CCN2CCC(N(C)Cc3noc(C4CC4)n3)C2)cc1` (configuration not stated), for which the cytotoxicity at 10 µM was -8.31%.

Turning to `CCCNC(=O)Nc1cccc2c1CCN(S(C)(=O)=O)C2`, the cytotoxicity at 10 µM was -7.92%.

Take `CCNc1nnc(CCn2nc(C)c(Br)c2C)s1`: the cytotoxicity at 10 µM was 2.14%.

In the case of `COCC(=O)N1CCC2(CCC2NC(=O)c2ccn(C)c2)CC1` (configuration not stated), the cytotoxicity at 10 µM was -76.4%.

In the case of `CNC(=O)[C@@H]1COC[C@H]2CN(C(=O)COc3ccccc3)C[C@H]21`, the cytotoxicity at 10 µM was -1.65%.

Turning to `CCOCC(O)CN1CCN(C(=O)Cc2ccccc2Cl)CC1` (configuration not stated), the cytotoxicity at 10 µM is -1.19%.

Take `CCC(O)(CNCc1ncc[nH]1)c1ccc(Br)cc1` (configuration not stated): the cytotoxicity at 10 µM was 3.54%.

On to `CCOCCN(CCOCC)c1nc(C)nc2sccc12`, for which the cytotoxicity at 10 µM was -126%.

As for `O=C(CCc1nccs1)N1CCC(N2CCNC2=O)CC1`, the cytotoxicity at 10 µM was -9.86%.

Turning to `O=C(C1=CCCC1)N1CCO[C@H]2[C@@H](OCC3CC3)CC[C@@H]21`, the cytotoxicity at 10 µM is -5.66%.

On to `CNS(=O)(=O)c1cccc(CNC(=O)CCc2ccsc2)c1`, for which the cytotoxicity at 10 µM stood at 13.5%.

Take `CN(C)c1cc(C2CCCN2C(=O)c2ccc(=O)n(C)c2)ccn1` (configuration not stated): the cytotoxicity at 10 µM is -23.9%.

Regarding `CCc1c(C)nn2c(O)cc(C3CCN(C(=O)c4ccn(C)n4)C3)nc12` (configuration not stated), the cytotoxicity at 10 µM was determined as 7.92%.

`Cn1nc2c(cc1=O)CN(Cc1nc(-c3ccoc3)no1)CC2`: the cytotoxicity at 10 µM turned out to be 7.72%.

For the compound `CCc1cc(NC(=O)c2cccc(OCC(F)(F)F)n2)[nH]n1`, the cytotoxicity at 10 µM was -1.42%.

Regarding `Cc1cc(C)n(C2CN(c3nc(-c4ccncc4)nc4c3CCC4)C2)n1`, the cytotoxicity at 10 µM is -33.6%.

Turning to `CC(C)CNC(=O)[C@H]1CCS(=O)(=O)[C@@H]2CN(CC(C)C)C[C@H]12`, the cytotoxicity at 10 µM is -1.66%.

`N#Cc1cccc(N2CCCC(CO)(CCOc3ccccc3)C2)n1` (configuration not stated): the cytotoxicity at 10 µM is -47.2%.

With `Cn1cccc1-c1cc(C(=O)N2CC(c3cccnc3)C2)[nH]n1`, the cytotoxicity at 10 µM is -13.7%.

For the compound `COCC(O)CN(C)c1ccnc2ccc(Cl)cc12` (configuration not stated), the cytotoxicity at 10 µM was -5.93%.

As to `CCc1ccc(CN2Cc3nccn3CC(CN3CCOCC3)C2)o1` (configuration not stated), the cytotoxicity at 10 µM is -87.9%.
